Measured values collected from several papers.
Compare with care: the assays were run in different laboratories.
Target: MAP/microtubule affinity-regulating kinase 4 (MARK4, Homo sapiens, UniProt Q96L34)
Sequence (Q96L34 1-752, as in one of the studies): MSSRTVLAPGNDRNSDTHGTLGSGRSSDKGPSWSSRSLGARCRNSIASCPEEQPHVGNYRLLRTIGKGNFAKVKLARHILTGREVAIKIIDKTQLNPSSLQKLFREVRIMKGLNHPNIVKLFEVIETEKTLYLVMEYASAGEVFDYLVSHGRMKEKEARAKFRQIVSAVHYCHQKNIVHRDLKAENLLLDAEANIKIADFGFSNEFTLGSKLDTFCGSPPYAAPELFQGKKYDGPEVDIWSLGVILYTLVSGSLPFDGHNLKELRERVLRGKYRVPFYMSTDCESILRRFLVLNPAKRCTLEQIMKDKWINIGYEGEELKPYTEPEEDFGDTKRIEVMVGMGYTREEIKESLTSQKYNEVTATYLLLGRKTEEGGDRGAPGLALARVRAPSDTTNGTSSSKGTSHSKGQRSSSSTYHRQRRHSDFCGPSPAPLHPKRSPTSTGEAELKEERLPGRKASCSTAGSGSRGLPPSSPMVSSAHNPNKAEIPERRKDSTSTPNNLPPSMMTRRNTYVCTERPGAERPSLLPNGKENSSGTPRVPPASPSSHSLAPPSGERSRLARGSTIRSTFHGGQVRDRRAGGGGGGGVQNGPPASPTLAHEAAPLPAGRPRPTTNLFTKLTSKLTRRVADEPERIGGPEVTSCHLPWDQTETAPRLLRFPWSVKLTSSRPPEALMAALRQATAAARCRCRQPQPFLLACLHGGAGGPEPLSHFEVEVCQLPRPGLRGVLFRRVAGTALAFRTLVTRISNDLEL

Structure (SMILES) | effect on | mode | technique | tested at | quantity | value
O=C(O)[C@H]1[C@H](Cn2nnc3ccccc3c2=O)CC[C@@H]1C(=O)c1ccc(OCCC2CCOCC2)cc1 | cell-free assay |  | competition with immobilised ligand | 1 µM | remaining binding | 96%
Cc1nn(CC(F)(F)F)cc1Nc1ncc(Br)c(NCCc2cnc[nH]2)n1 | enzyme activity | inhibitor | radiometric | 1 µM | remaining activity | 49%
COc1cc(/C=C/C(=O)CC(=O)/C=C/c2ccc(O)c(OC)c2)ccc1O | enzyme activity | inhibitor |  | 1 µM | activity vs control | 74%
CCOc1cc(-c2nncn2C)ccc1Nc1ncc2cc(C)nc(NCC(C)(C)C)c2n1 | enzyme activity | inhibitor | FRET | 1 µM | inhibition | < 15%
Cc1nn(CC(F)(F)F)cc1Nc1ncc(C2CC2)c(NCc2ccc(S(N)(=O)=O)cc2)n1 | enzyme activity | inhibitor | radiometric | 1 µM | remaining activity | 110%
CCCOc1ccc([C@@H]2[C@@H](C(=O)O)[C@H](c3ccc4c(c3)OCO4)CN2CC(=O)Nc2c(CC)cccc2CC)cc1 | cell-free assay |  | competition with immobilised ligand | 1 µM | remaining binding | 100%
O=C(NCCCNc1ccnc(Nc2cccc(NC(=O)N3CCCC3)c2)n1)C1CCC1 | enzyme activity | inhibitor | radiometric | 1 µM | remaining activity | 85%
C[C@H](c1cccc(C#N)c1)n1cc(Cl)cc(C(N)=O)c1=N | cell-free assay |  | competition with immobilised ligand | 1 µM | remaining binding | 99%
Oc1cccc(-c2nc(N3CCOCC3)c3oc4ncccc4c3n2)c1 | enzyme activity | inhibitor |  | 10 µM | remaining activity | 108%
NS(=O)(=O)c1ccc(CNc2nc(Nc3cccc(NC(=O)N4CCCC4)c3)ncc2C2CC2)cc1 | enzyme activity | inhibitor | radiometric | 1 µM | remaining activity | 89%
CN1CCN(c2cnc3c(C4CCN(C(=O)c5ccc(OC(F)(F)F)cc5N)CC4)ncnc3c2)CC1 | cell-free assay |  | competition with immobilised ligand | 1 µM | remaining binding | 100%
CCCS(=O)(=O)Nc1ccc(F)c(C(=O)c2c[nH]c3ncc(-c4ccc(Cl)cc4)cc23)c1F | enzyme activity | inhibitor |  | 1 µM | inhibition | < 20%
N#CCCc1ccc2c(c1)-c1[nH]c3ccc([N+](=O)[O-])cc3c1CC(=O)N2 | cell-free assay |  |  | 0.5 µM | remaining signal | 62.5%
FC(F)(F)Oc1cccc(-c2cnc3ccc(-c4ccncc4)nn23)c1 | enzyme activity | inhibitor | radiometric | 1 µM | activity vs control | 91%
c1cc(CN2CCOCC2)cc(Nc2nccc(NCCc3cnc[nH]3)n2)c1 | enzyme activity | inhibitor | radiometric | 1 µM | remaining activity | 68%
N[C@@H]1CCN(c2nccc(-c3cnn4ncccc34)n2)C1 | binding |  |  | 1 µM | remaining binding | 100%
O=C(NCCCNc1nc(Nc2cccc(NC(=O)N3CCCC3)c2)ncc1C1CC1)C1CCC1 | enzyme activity | inhibitor | radiometric | 1 µM | remaining activity | 7%
CO[C@@H](C)c1c(Nc2ccc([C@H](N(C)C(=O)C3CCS(=O)(=O)CC3)C(F)(F)F)cc2)cnc2cc(Cl)nn12 | cell-free assay |  | competition with immobilised ligand | 1 µM | remaining binding | 76%
O=C1Nc2ccc(Cl)cc2C1=Cc1cc(Cl)c(O)c(Cl)c1 | cell-free assay |  |  | 0.5 µM | remaining signal | 78.4%
NS(=O)(=O)c1cc(NC(=O)Cc2ccccc2)ccc1Oc1cccc(Cl)c1 | cell-free assay |  | competition with immobilised ligand | 1 µM | remaining binding | 100%
NS(=O)(=O)c1ccc(CNc2ccnc(Nc3cccc(CN4CCOCC4)c3)n2)cc1 | enzyme activity | inhibitor | radiometric | 1 µM | remaining activity | 98%
COc1ccc2c(c1)O[C@@H](c1ccc(OC)c(OC)c1)C[C@H]2NC(=O)C1(c2ccc3c(c2)OC(F)(F)O3)CC1 | cell-free assay |  | competition with immobilised ligand | 1 µM | remaining binding | 92%
COc1cc2ncnc(Nc3ccc(Oc4ccccc4)c(C)c3C)c2cc1OC | enzyme activity | inhibitor |  | 1 µM | inhibition | -1%
c1cc(CN2CCOCC2)cc(Nc2ncc(C3CC3)c(NCCc3c[nH]cn3)n2)c1 | enzyme activity | inhibitor | radiometric | 1 µM | remaining activity | 4%
O=C(N[C@H]1CCCCC/C=C\C2C[C@@]2(C(=O)O)NC(=O)[C@@H]2C[C@@H](Oc3ccncc3)CN2C1=O)OC1CCCC1 (stereo partly shown) | binding |  | competition with immobilised ligand | 1 µM | remaining binding | 100%
